ChEMBL document CHEMBL1144943, “New amide-bearing benzolactam-based protein kinase C modulators induce enhanced secretion of the amyloid precursor protein metabolite sAPPalpha” (J Med Chem, 2003)

Columns and labels:
[1] = system: AG06848 cell line; assay: Ability to enhance […] secretion using human fibroblast AG06848 cell line at 1 uM concentration; format: functional; parameters: unit not given here
Outline: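 AD-patient fibroblasts (AG06848) grown to confluence (about 4–5 days), switched to serum-free DMEM for 2 h, then exposed to 1 μM compound for 3 h with DMSO (below 1%) as solvent control. sAPPα in conditioned medium measured by SDS-PAGE immunoblot with antibody 6E10, loading corrected for total cell protein. Densitometry expressed relative to DMSO-treated cells; 3–6 independent experiments.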

[2] = species on record: Mus musculus; assay: Compound was evaluated for induction of hyperplasia after four application at dose 10 (micro/application); format: functional
[3] = species on record: Mus musculus; assay: Compound was evaluated for induction of hyperplasia after single application at dose 10 (micro/application); format: functional
[4] = species on record: Mus musculus; assay: Compound was evaluated for induction of hyperplasia after four application at dose 100 (micro/application); format: functional
[5] = species on record: Mus musculus; assay: Compound was evaluated for induction of hyperplasia after single application at dose 30 (micro/application); format: functional
[6] = species on record: Mus musculus; assay: Compound was evaluated for induction of hyperplasia after single application at dose 3 (micro/application); format: functional
[7] = species on record: Mus musculus; assay: Compound was evaluated for induction of hyperplasia after four application at dose 3 (micro/application); format: functional
[8] = species on record: Mus musculus; assay: Compound was evaluated for induction of hyperplasia after four application at dose 30 (micro/application); format: functional
[9] = species on record: Mus musculus; assay: Compound was evaluated for induction of hyperplasia after single application at dose 100 (micro/application); format: functional
[10] = species on record: Mus musculus; assay: Compound was evaluated for induction of hyperplasia after single application at dose 300 (micro/application); format: functional
[11] = species on record: Mus musculus; assay: Compound was evaluated for induction of hyperplasia after four application at dose 300 (micro/application); format: functional
[12] = molecular target: Protein kinase C alpha type (Homo sapiens, UniProt P17252); assay: Displacement of PDBU from recombinant Protein kinase C alpha with phosphatidylserine
[13] = species on record: Mus musculus; assay: Compound was evaluated for induction of hyperplasia after single application at dose 3 (micro/application); 1-2; format: functional
[14] = species on record: Mus musculus; assay: Compound was evaluated for induction of hyperplasia after four applications at dose 10 (micro/application); 1-3; format: functional
[15] = species on record: Mus musculus; assay: Compound was evaluated for induction of hyperplasia after single application at dose 10 (micro/application); 1-2; format: functional
[16] = species on record: Mus musculus; assay: Compound was evaluated for induction of hyperplasia after single application at dose 1 (micro/application); 1-2; format: functional
[17] = species on record: Mus musculus; assay: Compound was evaluated for induction of hyperplasia after four applications at dose 3 (micro/application); 1-2; format: functional
[18] = species on record: Mus musculus; assay: Compound was evaluated for induction of hyperplasia after four applications at dose 1 (micro/application); 1-2; format: functional

Compound `CCCCCC(=O)Nc1ccc2c(c1)C[C@@H](CO)NC(=O)[C@H](C(C)C)N2C` has an Activity [1] of 30.

`CC(C)[C@H]1C(=O)N[C@H](CO)Cc2cc(NC(=O)/C=C/C=C/c3ccc(C(F)(F)F)cc3)ccc2N1C` gave an Activity [1] of 40, an Epidermal thickness [2] of 1 and an Epidermal thickness [3] of 1. It also gave an Epidermal thickness [4] of 2, an Epidermal thickness [5] of 1 and an Epidermal thickness [6] of 1. The Epidermal thickness [7] was 1, the Epidermal thickness [8] was 1 and the Epidermal thickness [9] was 1. For the same compound, the Epidermal thickness [10] was 2, the Epidermal thickness [11] was 3 and the Ki [12] was 11.9 nM.

Work on `CC(C)[C@H]1C(=O)N[C@H](CO)Cc2cc(NC(=O)/C=C/C=C/c3ccc(/C=C/C(F)(F)C(F)(F)C(F)(F)C(F)(F)C(F)(F)C(F)(F)F)cc3)ccc2N1C` yielded an Activity [1] of 10 and a Ki [12] of 11.2 nM.

`CC(C)[C@H]1C(=O)N[C@H](CO)Cc2cc(NC(=O)/C=C/C=C/c3ccccc3)ccc2N1C` showed an Activity [1] of 20 and a Ki [12] of 15.8 nM.

Compound `CCCCCCCCC#Cc1ccc2c(c1)C[C@@H](CO)NC(=O)[C@H](C(C)C)N2C` has an Activity [1] of 0.

With `C/C=C/C=C/C(=O)Nc1ccc2c(c1)C[C@@H](CO)NC(=O)[C@H](C(C)C)N2C` the Activity [1] was 10 and the Ki [12] was 1970 nM.

`CC(C)[C@H]1C(=O)N[C@H](CO)Cc2cc(NC(=O)/C=C/C=C/c3cc(C(F)(F)F)cc(C(F)(F)F)c3)ccc2N1C` showed an Activity [1] of 20 and a Ki [12] of 5.6 nM.

`CC(C)[C@H]1C(=O)N[C@H](CO)Cc2cc(NC(=O)CCCCc3ccc(C(F)(F)F)cc3)ccc2N1C` gave an Epidermal thickness [13] of 1, an Epidermal thickness [14] of 1 and an Epidermal thickness [15] of 1. It also gave an Activity [1] of 30, an Epidermal thickness [16] of 1 and an Epidermal thickness [17] of 1. It also gave an Epidermal thickness [18] of 1 and a Ki [12] of 12.5 nM.

`CC(C)[C@H]1C(=O)N[C@H](CO)Cc2cc(NC(=O)CCCCc3ccccc3)ccc2N1C` showed an Activity [1] of 30 and a Ki [12] of 34.2 nM.

`CC(C)[C@H]1C(=O)N[C@H](CO)Cc2cc(NC(=O)CCCCc3cc(C(F)(F)F)cc(C(F)(F)F)c3)ccc2N1C` was tested, and the Activity [1] was 0 and the Ki [12] was 7.8 nM.

For `CC(C)[C@H]1C(=O)N[C@H](CO)Cc2cc(NC(=O)CCCCc3ccc(CCC(F)(F)C(F)(F)C(F)(F)C(F)(F)C(F)(F)C(F)(F)F)cc3)ccc2N1C`, the Activity [1] was 20 and the Ki [12] was 9.2 nM.
